Measurements reported in ChEMBL document CHEMBL1255410, “Activity of the investigational fluoroquinolone finafloxacin against ciprofloxacin-sensitive and -resistant Acinetobacter baumannii isolates” (2010).
Values after ≈ are worked out from the molar mass of the structure shown.

Columns and labels:
Acinetobacter baumannii [1] = assay: Antimicrobial activity against Acinetobacter baumannii isolate 45 harboring GyrA Ser83-Leu and ParC Ser80-Leu mutation at pH 5.8; type: functional
Summary of the method: (§1)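 Agar dilution MIC on Mueller-Hinton agar. For the acidic condition, HCl was added to bring the agar to pH 5.8 before pouring the antibiotic plates, and the pH was checked after the agar set. The standard condition was pH 7.2. Both drugs' plates were made the same day from fresh medium, and MICs were read at the same time.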

Acinetobacter baumannii [2] = assay: Antimicrobial activity against Acinetobacter baumannii isolate 26 harboring GyrA Ser83-Leu mutation at pH 5.8; type: functional
Summary of the method: (§2)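 MIC by agar dilution on Mueller-Hinton agar acidified to pH 5.8 with HCl before antibiotic-containing plates were poured. Agar pH was rechecked once the agar had solidified. Isolates had characterized gyrA/parC genes. Plates for both drugs were made the same day from fresh media, and MICs were read in parallel with the standard-pH set.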

Acinetobacter baumannii [3] = assay: Antimicrobial activity against Acinetobacter baumannii isolate 32 harboring GyrA Ser83-Leu mutation at pH 5.8; type: functional; summary of the method: as §1
Acinetobacter baumannii [4] = assay: Antimicrobial activity against Acinetobacter baumannii isolate 39 harboring GyrA Ser83-Leu mutation at pH 7.2; type: functional; summary of the method: as §1
Acinetobacter baumannii [5] = assay: Antimicrobial activity against Acinetobacter baumannii isolate 63 harboring GyrA Ser83-Leu and ParC Glu84-Lys mutation at pH 7.2; type: functional
Summary of the method: (§3)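 Agar dilution MIC on Mueller-Hinton agar under standard conditions (pH 7.2). Antibiotic-containing plates were made the same day from freshly prepared medium. Agar pH was checked after solidifying. Both fluoroquinolones were tested simultaneously against A. baumannii isolates with characterized gyrA/parC genes. MICs are in μg/ml.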

Acinetobacter baumannii [6] = assay: Antimicrobial activity against Acinetobacter baumannii isolate 40 harboring GyrA Ser83-Leu mutation at pH 7.2; type: functional; summary of the method: as §1
Acinetobacter baumannii [7] = assay: Antimicrobial activity against Acinetobacter baumannii isolate 36 harboring GyrA Ser83-Leu mutation at pH 7.2; type: functional; summary of the method: as §1
Acinetobacter baumannii [8] = assay: Antimicrobial activity against adeB overexpressing Acinetobacter baumannii isolate 68 harboring GyrA Ser83-Leu and ParC Ser80-Leu mutation at pH 5.8; type: functional
Summary of the method: (§4)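 Agar dilution MIC on Mueller-Hinton agar acidified to pH 5.8 with HCl before the antibiotic-containing plates were poured. Agar pH was checked after solidifying. Plates were made the same day from fresh medium. Both fluoroquinolones were tested simultaneously against A. baumannii isolates with characterized gyrA/parC genes. MICs are in μg/ml.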

Acinetobacter baumannii [9] = assay: Antimicrobial activity against Acinetobacter baumannii isolate 65 harboring GyrA Ser83-Leu and ParC Ser80-Leu mutation at pH 7.2; type: functional; summary of the method: as §3
Acinetobacter baumannii [10] = assay: Antimicrobial activity against Acinetobacter baumannii isolate 8 at pH 7.2; type: functional; summary of the method: as §3
Acinetobacter baumannii [11] = assay: Antimicrobial activity against Acinetobacter baumannii isolate 64 harboring GyrA Ser83-Leu and ParC Ser80-Leu mutation at pH 5.8; type: functional; summary of the method: as §4
Acinetobacter baumannii [12] = assay: Antimicrobial activity against Acinetobacter baumannii isolate 28 harboring GyrA Ser83-Leu mutation at pH 5.8; type: functional; summary of the method: as §2
Acinetobacter baumannii [13] = assay: Antimicrobial activity against Acinetobacter baumannii isolate 42 harboring GyrA Ser83-Leu mutation at pH 5.8; type: functional; summary of the method: as §1
Acinetobacter baumannii [14] = assay: Antimicrobial activity against Acinetobacter baumannii isolate 3 at pH 5.8; type: functional; summary of the method: as §2
Acinetobacter baumannii [15] = assay: Antimicrobial activity against Acinetobacter baumannii isolate 21 harboring GyrA Ser83-Leu mutation at pH 5.8; type: functional; summary of the method: as §2
Acinetobacter baumannii [16] = assay: Antimicrobial activity against Acinetobacter baumannii isolate 56 harboring GyrA Ser83-Leu and ParC Ser80-Leu mutation at pH 7.2; type: functional; summary of the method: as §3
Acinetobacter baumannii [17] = assay: Antimicrobial activity against Acinetobacter baumannii isolate 26 harboring GyrA Ser83-Leu mutation at pH 7.2; type: functional
Summary of the method: (§5)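 MIC by agar dilution on Mueller-Hinton agar under standard conditions (pH 7.2), against isolates with characterized gyrA/parC genes. Agar pH was checked after solidifying. Plates for both drugs were prepared the same day from freshly made media, and MICs were determined simultaneously with the pH 5.8 set.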

Acinetobacter baumannii [18] = assay: Antimicrobial activity against Acinetobacter baumannii isolate 7 at pH 7.2; type: functional; summary of the method: as §3
Acinetobacter baumannii [19] = assay: Antimicrobial activity against Acinetobacter baumannii isolate 62 harboring GyrA Ser83-Leu and ParC Ser80-Leu mutation at pH 5.8; type: functional; summary of the method: as §4
Acinetobacter baumannii [20] = assay: Antimicrobial activity against Acinetobacter baumannii isolate 30 harboring GyrA Ser83-Leu mutation at pH 7.2; type: functional; summary of the method: as §5
Acinetobacter baumannii [21] = assay: Antimicrobial activity against Acinetobacter baumannii isolate 53 harboring GyrA Ser83-Leu and ParC Ser80-Leu mutation at pH 5.8; type: functional; summary of the method: as §1
Acinetobacter baumannii [22] = assay: Antimicrobial activity against Acinetobacter baumannii isolate 44 harboring GyrA Ser83-Leu and ParC Glu84-Lys mutation at pH 5.8; type: functional; summary of the method: as §1
Acinetobacter baumannii [23] = assay: Antimicrobial activity against Acinetobacter baumannii isolate 43 harboring GyrA Ser83-Leu mutation at pH 5.8; type: functional; summary of the method: as §1
Acinetobacter baumannii [24] = assay: Antimicrobial activity against adeB overexpressing Acinetobacter baumannii isolate 67 harboring GyrA Ser83-Leu and ParC Ser80-Leu mutation at pH 7.2; type: functional; summary of the method: as §3
Acinetobacter baumannii [25] = assay: Antimicrobial activity against Acinetobacter baumannii isolate 48 harboring GyrA Ser83-Leu and ParC Ser80-Leu mutation at pH 5.8; type: functional; summary of the method: as §1
Acinetobacter baumannii [26] = assay: Antimicrobial activity against Acinetobacter baumannii isolate 29 harboring GyrA Ser83-Leu mutation at pH 7.2; type: functional; summary of the method: as §5
Acinetobacter baumannii [27] = assay: Antimicrobial activity against Acinetobacter baumannii isolate 1 at pH 7.2; type: functional; summary of the method: as §5
Acinetobacter baumannii [28] = assay: Antimicrobial activity against Acinetobacter baumannii isolate 1 at pH 5.8; type: functional; summary of the method: as §2
Acinetobacter baumannii [29] = assay: Antimicrobial activity against Acinetobacter baumannii isolate 61 harboring GyrA Ser83-Leu and ParC Ser80-Leu mutation at pH 5.8; type: functional; summary of the method: as §4
Acinetobacter baumannii [30] = assay: Antimicrobial activity against Acinetobacter baumannii isolate 9 at pH 5.8; type: functional; summary of the method: as §4
Acinetobacter baumannii [31] = assay: Antimicrobial activity against Acinetobacter baumannii isolate 63 harboring GyrA Ser83-Leu and ParC Glu84-Lys mutation at pH 5.8; type: functional; summary of the method: as §4
Acinetobacter baumannii [32] = assay: Antimicrobial activity against Acinetobacter baumannii isolate 21 harboring GyrA Ser83-Leu mutation at pH 7.2; type: functional; summary of the method: as §5
Acinetobacter baumannii [33] = assay: Antimicrobial activity against Acinetobacter baumannii isolate 60 harboring GyrA Ser83-Leu and ParC Ser80-Leu mutation at pH 5.8
Acinetobacter baumannii [34] = assay: Antimicrobial activity against Acinetobacter baumannii isolate 43 harboring GyrA Ser83-Leu mutation at pH 7.2; type: functional; summary of the method: as §1
Acinetobacter baumannii [35] = assay: Antimicrobial activity against Acinetobacter baumannii isolate 55 harboring GyrA Ser83-Leu and ParC Ser80-Leu mutation at pH 5.8; type: functional; summary of the method: as §1
Acinetobacter baumannii [36] = assay: Antimicrobial activity against Acinetobacter baumannii isolate 58 harboring GyrA Ser83-Leu and ParC Ser80-Leu mutation at pH 7.2; type: functional; summary of the method: as §3
Acinetobacter baumannii [37] = assay: Antimicrobial activity against Acinetobacter baumannii isolate 11 at pH 5.8; type: functional; summary of the method: as §2
Acinetobacter baumannii [38] = assay: Antimicrobial activity against Acinetobacter baumannii isolate 62 harboring GyrA Ser83-Leu and ParC Ser80-Leu mutation at pH 7.2; type: functional; summary of the method: as §3
Acinetobacter baumannii [39] = assay: Antimicrobial activity against Acinetobacter baumannii isolate 37 harboring GyrA Ser83-Leu mutation at pH 7.2; type: functional; summary of the method: as §1

SMILES | MIC (Acinetobacter baumannii [1]) | MIC (Acinetobacter baumannii [2]) | MIC (Acinetobacter baumannii [3]) | MIC (Acinetobacter baumannii [4]) | MIC (Acinetobacter baumannii [5]) | MIC (Acinetobacter baumannii [6]) | MIC (Acinetobacter baumannii [7]) | MIC (Acinetobacter baumannii [8]) | MIC (Acinetobacter baumannii [9]) | MIC (Acinetobacter baumannii [10]) | MIC (Acinetobacter baumannii [11]) | MIC (Acinetobacter baumannii [12]) | MIC (Acinetobacter baumannii [13]) | MIC (Acinetobacter baumannii [14]) | MIC (Acinetobacter baumannii [15]) | MIC (Acinetobacter baumannii [16]) | MIC (Acinetobacter baumannii [17]) | MIC (Acinetobacter baumannii [18]) | MIC (Acinetobacter baumannii [19]) | MIC (Acinetobacter baumannii [20]) | also measured
O=C(O)c1cn(C2CC2)c2cc(N3CCNCC3)c(F)cc2c1=O [CIPROFLOXACIN] | > 128 µg/mL | 32 µg/mL (≈ 96.6 µM) | 32 µg/mL (≈ 96.6 µM) | 16 µg/mL (≈ 48.3 µM) | > 128 µg/mL | 16 µg/mL (≈ 48.3 µM) | 16 µg/mL (≈ 48.3 µM) | > 128 µg/mL | > 128 µg/mL | 0.25 µg/mL (≈ 0.754 µM) | > 128 µg/mL | 32 µg/mL (≈ 96.6 µM) | > 128 µg/mL | 2 µg/mL (≈ 6.04 µM) | 32 µg/mL (≈ 96.6 µM) | 128 µg/mL (≈ 386 µM) | 4 µg/mL (≈ 12.1 µM) | 0.12 µg/mL (≈ 0.362 µM) | > 128 µg/mL | 8 µg/mL (≈ 24.1 µM) | MIC (Acinetobacter baumannii [21]): > 128 µg/mL; MIC (Acinetobacter baumannii [22]): > 128 µg/mL; MIC (Acinetobacter baumannii [23]): > 128 µg/mL; MIC (Acinetobacter baumannii [24]): > 128 µg/mL; MIC (Acinetobacter baumannii [25]): > 128 µg/mL; MIC (Acinetobacter baumannii [26]): 4 µg/mL (≈ 12.1 µM); MIC (Acinetobacter baumannii [27]): 0.06 µg/mL (≈ 0.181 µM); MIC (Acinetobacter baumannii [28]): 2 µg/mL (≈ 6.04 µM); MIC (Acinetobacter baumannii [29]): > 128 µg/mL; MIC (Acinetobacter baumannii [30]): 2 µg/mL (≈ 6.04 µM); MIC (Acinetobacter baumannii [31]): > 128 µg/mL; MIC (Acinetobacter baumannii [32]): 4 µg/mL (≈ 12.1 µM); MIC (Acinetobacter baumannii [33]): > 128 µg/mL; MIC (Acinetobacter baumannii [34]): 32 µg/mL (≈ 96.6 µM); MIC (Acinetobacter baumannii [35]): > 128 µg/mL; MIC (Acinetobacter baumannii [36]): 128 µg/mL (≈ 386 µM); MIC (Acinetobacter baumannii [37]): 4 µg/mL (≈ 12.1 µM); MIC (Acinetobacter baumannii [38]): 128 µg/mL (≈ 386 µM); MIC (Acinetobacter baumannii [39]): 16 µg/mL (≈ 48.3 µM)
N#Cc1c(N2C[C@@H]3NCCO[C@H]3C2)c(F)cc2c(=O)c(C(=O)O)cn(C3CC3)c12 [FINAFLOXACIN] | 2 µg/mL (≈ 5.02 µM) | 2 µg/mL (≈ 5.02 µM) | 1 µg/mL (≈ 2.51 µM) | 16 µg/mL (≈ 40.2 µM) | 64 µg/mL (≈ 161 µM) | 16 µg/mL (≈ 40.2 µM) | 16 µg/mL (≈ 40.2 µM) | 4 µg/mL (≈ 10 µM) | 64 µg/mL (≈ 161 µM) | 0.25 µg/mL (≈ 0.628 µM) | 4 µg/mL (≈ 10 µM) | 1 µg/mL (≈ 2.51 µM) | 2 µg/mL (≈ 5.02 µM) | 0.06 µg/mL (≈ 0.151 µM) | 0.25 µg/mL (≈ 0.628 µM) | 32 µg/mL (≈ 80.3 µM) | 16 µg/mL (≈ 40.2 µM) | 0.25 µg/mL (≈ 0.628 µM) | 8 µg/mL (≈ 20.1 µM) | 8 µg/mL (≈ 20.1 µM) | MIC (Acinetobacter baumannii [21]): 2 µg/mL (≈ 5.02 µM); MIC (Acinetobacter baumannii [22]): 4 µg/mL (≈ 10 µM); MIC (Acinetobacter baumannii [23]): 2 µg/mL (≈ 5.02 µM); MIC (Acinetobacter baumannii [24]): 64 µg/mL (≈ 161 µM); MIC (Acinetobacter baumannii [25]): 2 µg/mL (≈ 5.02 µM); MIC (Acinetobacter baumannii [26]): 32 µg/mL (≈ 80.3 µM); MIC (Acinetobacter baumannii [27]): 0.12 µg/mL (≈ 0.301 µM); MIC (Acinetobacter baumannii [28]): 0.06 µg/mL (≈ 0.151 µM); MIC (Acinetobacter baumannii [29]): 8 µg/mL (≈ 20.1 µM); MIC (Acinetobacter baumannii [30]): 0.12 µg/mL (≈ 0.301 µM); MIC (Acinetobacter baumannii [31]): 2 µg/mL (≈ 5.02 µM); MIC (Acinetobacter baumannii [32]): 1 µg/mL (≈ 2.51 µM); MIC (Acinetobacter baumannii [33]): 8 µg/mL (≈ 20.1 µM); MIC (Acinetobacter baumannii [34]): 16 µg/mL (≈ 40.2 µM); MIC (Acinetobacter baumannii [35]): 4 µg/mL (≈ 10 µM); MIC (Acinetobacter baumannii [36]): 64 µg/mL (≈ 161 µM); MIC (Acinetobacter baumannii [37]): 0.06 µg/mL (≈ 0.151 µM); MIC (Acinetobacter baumannii [38]): 64 µg/mL (≈ 161 µM); MIC (Acinetobacter baumannii [39]): 16 µg/mL (≈ 40.2 µM)
